We go through 19 compounds from ChEMBL document CHEMBL1146536, “Pochonins A-F, new antiviral and antiparasitic resorcylic acid lactones from Pochonia chlamydosporia var. catenulata” (J Nat Prod, 2003).

Active and inactive are the calls of the source. No cut-off for these calls is given here.

As a reminder, the EC50 is the concentration at which the effect is half-maximal. A word on the IC50: it is the point on the concentration scale where inhibition reaches its midpoint.

The test system of one series is Human alphaherpesvirus 1. In words: Antiviral activity against HSV1 F infected in african green monkey Vero cells assessed as reduction of virus-induced cytopathic effect by cellular replication assay. Format: functional, organism-based. Put shortly:
(§1)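 HSV1 strain F replication in Vero cells, 0.1 nM to 125 µM. IC50 is the concentration reducing viral cytopathic effect by 50%; Tox50 is the concentration reducing cell viability by 50%. SI = Tox50/IC50.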
In general terms: Damage to the host cells serves as the signal in cytopathic effect assays.

The target of series [1] is T1, Estrogen receptor beta (Homo sapiens, UniProt Q92731). In words: Agonist activity at ERbeta by fluorescence polarization assay. In kind it is functional.
T1 sequence (Q92731 whole entry): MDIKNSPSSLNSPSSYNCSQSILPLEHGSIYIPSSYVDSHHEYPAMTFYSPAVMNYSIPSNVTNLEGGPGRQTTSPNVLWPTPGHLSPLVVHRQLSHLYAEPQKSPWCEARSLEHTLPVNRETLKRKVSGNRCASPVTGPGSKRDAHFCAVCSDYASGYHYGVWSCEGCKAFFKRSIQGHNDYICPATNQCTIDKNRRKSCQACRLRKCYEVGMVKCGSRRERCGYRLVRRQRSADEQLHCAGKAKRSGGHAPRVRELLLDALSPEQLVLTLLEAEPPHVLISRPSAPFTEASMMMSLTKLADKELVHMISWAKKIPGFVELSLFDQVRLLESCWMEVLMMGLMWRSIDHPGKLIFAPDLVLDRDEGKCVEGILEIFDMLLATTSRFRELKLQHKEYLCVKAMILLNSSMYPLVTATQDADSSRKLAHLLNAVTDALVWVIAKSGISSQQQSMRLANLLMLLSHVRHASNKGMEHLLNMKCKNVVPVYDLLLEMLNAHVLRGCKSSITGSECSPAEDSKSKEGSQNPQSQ
The test system of the next series is Neospora caninum. In words: Antiparasitic activity against Neospora caninum NC-1 infected in african green monkey Vero cells treated 2 hrs postinfection by MMDA assay. In kind it is functional, organism-based.
Series [2] concerns Vero. In words: Cytotoxicity against african green monkey Vero cells at 10 uM by crystal violet staining. Format: cell-based. The following applies: chlorocebus sabaeus.
Series [3] is described as follows: Cytotoxicity against PCKC by crystal violet staining. Set-up: species or system Gallus gallus. As to conditions: chicken. Put shortly:
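Uninfected compound-treated primary chicken kidney cells served as toxicity controls in the 120 h monolayer assay (200, 10, 1, 0.1 ppm). Viability judged microscopically or by crystal violet after 5 min MeOH fixation.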

The target in series [4] is T1, Estrogen receptor beta. In words: Agonist activity at ERbeta up to 10 uM by fluorescence polarization assay. Format: functional.
Series [5] can be described thus: Selectivity index, ratio of cytotoxicity against african green monkey Vero cells to IC50 for HSV1 F. Format: toxicity, cell-based. As to conditions: read-out: Selectivity Index. Put shortly: as §1
The test system of series [6] is Eimeria tenella. In words: Antiparasitic activity against Eimeria tenella Houghton infected in PCKC at 10 ppm treated 2 hrs postinfection by MMDA assay. Format: functional, organism-based. Put shortly:
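Confluent primary chicken kidney cell monolayers (DMEM or RPMI with 10% FBS, glutamine, essential amino acids; 37 °C, 5% CO2) in 96-well plates infected with E. tenella Houghton; compounds added 2 h post infection at 200, 10, 1, 0.1 ppm. Stopped 120 h post infection; monolayer disruption scored microscopically or by crystal violet after MeOH fixation (2 full, 1 weak, 0 none).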

Series [7] concerns Vero. The series is described as follows: Cytotoxicity against african green monkey Vero cells at 2.5 uM by crystal violet staining. Format: cell-based. As to conditions: chlorocebus sabaeus.
Series [8] has as its system Vero. The series is described as follows: Cytotoxicity against african green monkey Vero cells by crystal violet staining. Format: cell-based. As to conditions: chlorocebus sabaeus.
The test system of series [9] is Eimeria tenella. In words: Antiparasitic activity against Eimeria tenella Houghton infected in PCKC at 1 ppm treated 2 hrs postinfection by MMDA assay. In kind it is functional, organism-based. Put shortly: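 Primary chicken kidney cell monolayers grown to confluence with 10% FBS, glutamine and essential amino acids at 37 °C, 5% CO2, in 96-well plates. They were infected with E. tenella Houghton, and test samples were added 2 h post infection. Tested at 200, 10, 1 and 0.1 ppm; stopped at 120 h. Monolayer integrity was read microscopically or by MeOH fixation and crystal violet. Scored as full, weak, none or cytotoxic.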

The mark [10] stands for this setting: Human alphaherpesvirus 1, F, Vero.

`COc1cc(O)c2c(c1)/C=C/CCC[C@H](O)CCC[C@H](C)OC2=O`: the outcome with Human alphaherpesvirus 1 and at Estrogen receptor beta [1] was inactive.

As to `C[C@H]1CCC[C@H](O)CCCCCc2cc(O)cc(O)c2C(=O)O1`, the result in the series with Human alphaherpesvirus 1 was inactive.

For the compound `C[C@H]1CCCC(=O)CCCCCc2cc(O)cc(O)c2C(=O)O1` (stereo in doubt; 16), the outcome with Human alphaherpesvirus 1 was inactive.

As for `C[C@H]1CCCC(=O)CCCCCc2cc(O)cc(O)c2C(=O)O1` (stereo in doubt; 16) [ZEARALANONE], the response on Estrogen receptor beta [1] was half-maximal at 38 nM (EC50).

Consider `C[C@H]1CCC[C@@H](O)CCCCCc2cc(O)cc(O)c2C(=O)O1` (stereo in doubt; 17) [TALERANOL], for which, in the series on Human alphaherpesvirus 1 (vero), the IC50 stood at 1500 nM.

Consider `C[C@H]1CCCC(=O)CCCCCc2cc(O)cc(O)c2C(=O)O1` (stereo in doubt; 19), for which the outcome in the series with Human alphaherpesvirus 1 was inactive.

For the compound `C[C@H]1CCCC(=O)CCCCCc2cc(O)cc(O)c2C(=O)O1` (stereo in doubt; 19) [ZEARALANONE], it took 660 nM to reach a half-maximal effect at Estrogen receptor beta [1] (EC50).

`C[C@H]1CCC[C@@H](O)CCCCCc2cc(O)cc(O)c2C(=O)O1` (stereo in doubt; 21) [TALERANOL]: the IC50 in the series on Human alphaherpesvirus 1 (vero) was determined as 15000 nM.

For `C[C@H]1C/C=C/CC/C=C/C(=O)Cc2cc(O[C@@H]3O[C@H](CO)[C@@H](O)[C@H]3O)cc(O)c2C(=O)O1` [MONOCILLIN II GLYCOSIDE], the result with Neospora caninum and on Estrogen receptor beta [4] was inactive. The Activity entry (in the series on Vero [2]; in [3]) was “Toxic” throughout.

With `C[C@@H]1C[C@H]2O[C@@H]2CC/C=C/C(=O)Cc2cc(O)cc(O)c2C(=O)O1` [MONOCILLIN III], the result with Neospora caninum and on Estrogen receptor beta [4] was inactive. The selectivity ratio in series [5] was 7.5. Further, in the series on Human alphaherpesvirus 1 (setting [10]), the IC50 was 400 nM.

Take `C[C@H]1C[C@H]2O[C@@H]2CC/C=C/C(=O)Cc2c(Cl)c(O)cc(O)c2C(=O)O1` [POCHONIN A]: the result with Eimeria tenella [6] was Active. The outcome in the series with Neospora caninum and on Estrogen receptor beta [4] was inactive. The IC50 with Human alphaherpesvirus 1 (setting [10]) came out at 2000 nM.

Regarding `C[C@H]1C[C@H]2O[C@@H]2C[C@H](O)/C=C/C(=O)Cc2c(Cl)c(O)cc(O)c2C(=O)O1` [POCHONIN B], the result with Neospora caninum and on Estrogen receptor beta [4] was inactive. In the series on Human alphaherpesvirus 1 (setting [10]), the IC50 stood at 10000 nM. For the same compound, in series [3], the Activity result was “Toxic”.

With `C[C@H]1C[C@H](O)C(Cl)/C=C\C=C\C(=O)Cc2c(Cl)c(O)cc(O)c2C(=O)O1` (stereo not given in full) [POCHONIN C], the outcome with Neospora caninum and on Estrogen receptor beta [4] was inactive. Besides, the IC50 in the series on Human alphaherpesvirus 1 (setting [10]) came out at 6000 nM. Further, the Activity entry in series [3] is on record as “Toxic”.

As for `C[C@@H]1C/C=C/CC/C=C/C(=O)Cc2c(Cl)c(O)cc(O)c2C(=O)O1` [POCHONIN D], the result with Neospora caninum, in the series on Human alphaherpesvirus 1 and at Estrogen receptor beta [4] was inactive. The Activity result (in the series on Vero [7]; in series [3]) was “Toxic” each time.

Consider `C[C@H]1C/C=C/C(O)C/C=C/C(=O)Cc2c(Cl)c(O)cc(O)c2C(=O)O1` (stereo not given in full) [POCHONIN E], for which the outcome in the series on Neospora caninum and at Estrogen receptor beta [4] was inactive. Moreover, the IC50 in the series with Human alphaherpesvirus 1 (setting [10]) came to 1500 nM. The Activity result in [3] was “Toxic”.

On to `CC/C=C\[C@H](O)[C@H](O)C1=C(C)C(=O)[C@]2(O1)C(=O)N[C@@](OC)(C(=O)c1ccccc1)[C@@H]2O` [PSEUROTIN A], for which the result with Eimeria tenella [6] was Active. Moreover, the outcome with Neospora caninum was inactive. Moreover, the selectivity ratio in series [5] came out at 6. In addition, the IC50 in the series with Human alphaherpesvirus 1 (setting [10]) came out at 50000 nM.

As for `C[C@@H]1C[C@H]2O[C@@H]2/C=C\C=C\C(=O)Cc2c(Cl)c(O)cc(O)c2C(=O)O1` [RADICICOL], the outcome with Eimeria tenella [6] was Active. The result in the series on Neospora caninum and in the series with Eimeria tenella [9] was inactive. Also, the Activity result (in the series on Vero [8]; in series [3]) was “Toxic” each time. Moreover, the IC50 with Human alphaherpesvirus 1 (setting [10]) stood at 200 nM.

Consider `C[C@H]1C[C@H]2O[C@@H]2CCCCC(=O)Cc2c(Cl)c(O)cc(O)c2C(=O)O1` [TETRAHYDROMONORDEN], for which, in the series on Eimeria tenella [6], the outcome was Active. Also, the outcome with Neospora caninum, with Eimeria tenella [9] and at Estrogen receptor beta [4] was inactive. Moreover, the IC50 in the series on Human alphaherpesvirus 1 (setting [10]) was determined as 1500 nM.

For `C[C@H]1CCCC(=O)CCC/C=C/c2cc(O)cc(O)c2C(=O)O1` [ZEARALENONE], the result with Human alphaherpesvirus 1 was inactive. In addition, the EC50 at Estrogen receptor beta [1] was found to be 110 nM.
